# From ChEMBL document CHEMBL4513216, “Probing the Open Global Health Chemical Diversity Library for Multistage-Active Starting Points for Next-Generation Antimalarials” (ACS Infect Dis, 2020)
# Assay: Toxicity liver stage against HepG2, at 10uM
# Format: cell-based
# Set-up: test concentration 10 uM, cell line HepG2-A16-CD81EGFP
# Conditions: human, HepG2-A16-CD81EGFP cells; read-out: INHIBITION
# How it was run: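 Uninfected HepG2-A16-CD81EGFP cells, 3 × 10^3 per well, 1536-well, plated on prespotted compound at 10 μM final, parasite-free screening media added to match infected plates; puromycin 10 μM positive, DMSO 0.5% negative; run in parallel with 48 h PbLuc assay at 37 °C, 5% CO2; viability by CellTiter-Glo luminescence, normalized to controls.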
row,SMILES,cytotoxicity at 10 µM
1,CN(Cc1ccccc1)C(=O)Cn1nc(N2CCOCC2)ccc1=O,9.55%
2,CC(C)c1nnc2n1CCN(C(=O)c1ccc(OCC(N)=O)cc1)C2,-4.84%
3,CCc1cnc(N2CCC3(CC2)CN(c2cccnc2)C(=O)CO3)nc1,7.18%
4,CN(C)CC1CN(Cc2coc(-c3ccccc3Cl)n2)CCO1 (configuration not stated),-1.15%
5,O=C1NCCN1CCNc1cc(-c2ccccc2)nc2ccnn12,-10.7%
6,NS(=O)(=O)c1cccc(CNc2nccc(C(F)(F)F)n2)c1,-11.1%
7,CC(C)NC(=O)CNC(C)COc1ccccc1 (configuration not stated),-5.66%
8,Cc1nc(N2CCCC2)nc2c1CCN(Cc1nccn1C)CC2,-130%
9,COc1cccc(OC)c1CC(=O)NC(C#N)c1ccsc1 (configuration not stated),14.9%
10,CCc1nnc(CN2CCN(C(=O)c3cc4ccccc4[nH]3)CC2)o1,-0.385%
11,COc1ccc(CN2C[C@@H]3CN(C(=O)c4ccsc4)C[C@@H]3C2=O)cc1,-3.7%
12,O=C(NCc1ccc(Cl)cc1Cl)NCC1(O)CCSC1 (configuration not stated),-9.12%
13,COc1ncc(-c2c(C#N)c(N)nc3c2CCc2[nH]ccc2-3)cn1,6.47%
14,c1ccc(OCC2CC3(CCN(CC4CCOCC4)CC3)CO2)nc1 (configuration not stated),-1.37%
15,Cn1cccc1C(=O)N1CCC(c2nccn2Cc2ccncc2)CC1,-12%
16,Cc1cccc(CN2CCC(C3Nc4ccccc4S(=O)(=O)N3)CC2)n1 (configuration not stated),-18.9%
17,CC(NC(=O)NCCCNS(C)(=O)=O)c1ccncc1 (configuration not stated),1.08%
18,COc1ccc(C2CC(=O)Oc3cc(C)[nH]c(=O)c32)cc1O (configuration not stated),-4.47%
19,Cn1ncc2c1CCCC2NCc1ccc(OCc2cccnc2)cc1 (configuration not stated),4.13%
20,C=C(C)CN1CCC(NC(=O)c2scnc2C)CC1,-6.35%
21,C1CCC(CN2Cc3nnn(CC4CC4)c3C(COCC3CC3)C2)C1 (configuration not stated),19.7%
22,CN(Cc1cccs1)c1cc(N2CCCC2CO)ncn1 (configuration not stated),1.26%
23,COC(=O)c1ccoc1CN(C)Cc1cc(OC)c(OC)cc1C,-1.06%

row,SMILES,cytotoxicity at 10 µM
1,Cc1cnn(CCNCC(O)COc2ccc(F)cc2)c1 (configuration not stated),-1.76%
2,Cc1nc(C)n(CC2CCCN2Cc2cn3ccccc3c2C#N)n1 (configuration not stated),2.8%
3,COc1cccc(OCC(=O)N2CCCSCC2CN2CCOCC2)c1 (configuration not stated),4.01%
4,COC[C@@H]1CCC[C@@]12CN(C(=O)N1CCCC1)CCO2,-101%
5,Cc1n[nH]c(C)c1S(=O)(=O)N1CCC(Oc2cnccn2)CC1,3.15%
6,CC(=O)c1c(C)nn(S(=O)(=O)c2ccc(C)cc2)c1C,-1.61%
7,OC(CN1CCN(Cc2cccc(F)c2)CC1)C1CC1 (configuration not stated),-2.45%
8,Cc1cnc(N2CCC3(C2)CN(S(=O)(=O)C2CC2)C3)nc1,-106%
9,COc1cccc(C2CC(=O)Nc3nc(N4CCCCC4)sc32)c1OC (configuration not stated),10.4%
10,CN(Cc1ccsc1)C(=O)Nc1ccc(N2CCCC2)nc1,-10.5%
11,COCCC1CCN([C@@H]2c3ccccc3C3(CCNCC3)[C@H]2O)CC1,1.35%
12,CN(C)S(=O)(=O)N1CCC2(COCc3cnc(NCC4CC4)nc32)C1 (configuration not stated),7.66%
13,O=C1C[C@@H]2CC[C@H](CN1)N2C(=O)CCc1ccsc1,-6.06%
14,Nc1nc2cn(C3CCCC3)c(=O)c-2c[nH]1,-14.5%
15,CC(C(=O)N1CCCCC1)N1CCN(c2ncc(Cl)cn2)CC1 (configuration not stated),-4.79%
16,CC(=O)N1CCN(C(=O)CCNc2snc(Cl)c2C#N)CC1,-0.367%
17,CCOCC(O)CN1CCN(C(=O)C2CCCCC2)CC1 (configuration not stated),-21.5%
18,COc1ncc(C(=O)N2CCC(c3nc(C)n4ccsc34)CC2)cn1,-17.4%
19,Cc1cccc(C(C)(C)CNC(=O)CN(C)S(=O)(=O)c2cccnc2)c1,7.41%
20,CN1CCCCC12Cc1ccccc1CN(C(=O)C1CCCC1)C2 (configuration not stated),2.88%
21,Fc1cnc(N2CCCn3c(nnc3Cn3cccn3)C2)nc1,4.53%
22,COCCC1(CO)CCCN(Cc2ccc(C#N)cc2)C1 (configuration not stated),-156%
23,CC(C)Nc1nnc(SCc2nnc(C(C)(C)C)o2)s1,-0.386%

row,SMILES,cytotoxicity at 10 µM
1,Fc1ccc(CN[C@@H]2COC[C@H]2c2ccc(F)cc2)cc1,2.57%
2,Cc1cc(CN(C)Cc2csc(-c3ccc(C(C)C)cc3)n2)no1,41.1%
3,NC(=O)C1CN(c2ccc(Br)cn2)CCO1 (configuration not stated),0.105%
4,O=C(NCCC1CN(C2CCCC2)CCO1)c1c[nH]c(=O)[nH]c1=O (configuration not stated),0.0436%
5,CC(C)C(O)CNC(=O)Nc1cnn(C(C)C)c1 (configuration not stated),3.57%
6,Cn1nnnc1SCC(=O)N1CCN(C(=O)C2CC2c2cccs2)CC1 (configuration not stated),8.58%
7,CCN(CC)S(=O)(=O)c1ccc(CNC(=O)N2CCCCCC2)cc1,-2.9%
8,CCN1CCCC1CNC(=O)Cc1c(-c2ccc(Cl)cc2)n[nH]c1C (configuration not stated),-5.4%
9,Cc1ccc(F)cc1S(=O)(=O)NCc1cccnc1N(C)C,0.716%
10,c1nc(C2CCCCO2)ncc1CN1CCOCC1 (configuration not stated),-8.45%
11,O=C(Cc1ccccc1Cl)NCC1CCN(Cc2ccsc2)CC1,-9.12%
12,Cc1nn(C)c2nc(N(CCOc3ccccc3)CC3CCCO3)sc12 (configuration not stated),46.8%
13,Cc1ccc2c(c1)nc1n2[C@@H](CNC(=O)c2cncnc2)COC1,5.6%
14,Cn1nc(Br)c2c(=O)n(CCc3ccccc3)cnc21,-1.4%
15,Cn1ccnc1C(NCc1ccccc1)c1ccc(F)cc1 (configuration not stated),0.573%
16,Cc1nnc(C2CCN(C(=O)c3cnc4ccccc4n3)CC2)s1,7.1%
17,c1cc(CN2CCO[C@H]3[C@H](OCCN4CCCC4)CC[C@@H]32)co1,6.49%
18,COc1ccc(-n2cc(CNC(=O)c3cscn3)nn2)cc1,-2.33%
19,COC(=O)c1ccc(C(=O)NCC(O)c2cccn2C)cc1 (configuration not stated),-3.84%
20,CCCNC(=O)c1ccc(S(=O)(=O)NCC2(O)CCCNC2)cc1 (configuration not stated),-48.3%
21,CCN(CC)C[C@H]1CN2CC[C@H]1C[C@@H]2CNC(=O)c1ccco1,-2.49%
22,CN(C)C(=O)Cc1ccccc1NCc1cc(C#N)ccc1F,48.1%
23,Cc1cc(C)n(C2CN(c3ncnc4c3CCC4)C2)n1,8.09%

row,SMILES,cytotoxicity at 10 µM
1,Cc1ccc(S(=O)(=O)NCCc2ccoc2)s1,2.69%
2,Cc1ccc(C(=O)N2CCO[C@H]3[C@H](OCC4CCOCC4)CC[C@@H]32)o1,4.28%
3,CC(C)n1ccnc1C1CCN(Cc2ccc(C(F)(F)F)c(F)c2)CC1,-7.43%
4,Cc1cc(C)nc(Nc2nccnc2C2CCCN(C(C)C)C2)n1 (configuration not stated),-6.15%
5,CC(NC(=O)NCCNc1ccccn1)c1cccs1 (configuration not stated),1.48%
6,Cc1ncc(CN(C)CC(O)c2ccc(Br)cc2)s1 (configuration not stated),7.12%
7,CNCc1nc(-c2ccc3c(c2)OCO3)c[nH]1,3.44%
8,Cn1ccnc1CN1CCC2(CC1)CN(c1ccccn1)CCO2,-0.335%
9,CN(C)CCCNC(=O)C1CC(=O)N(c2n[nH]c3cccc(F)c23)C1 (configuration not stated),-5.92%
10,COC(=O)c1cccc(S(=O)(=O)Nc2ncc(C)s2)c1,0.158%
11,CC(C)CN1C[C@H]2CCN(Cc3cccnc3)CC[C@H]2S1(=O)=O,-1.8%
12,Cc1cnn(CCNCc2nnc(C3CC3)o2)c1,-7.89%
13,CCC(CC)(CC(=O)OC)NC(=O)Nc1nnc(-c2ccccn2)s1,-8.68%
14,Cc1oc(C(=O)O)cc1S(=O)(=O)Nc1cccc(-n2nccc2C)c1,4.46%
15,CCCN1CCC2(C1)c1ccccc1S(=O)(=O)N2Cc1ccc(F)cc1 (configuration not stated),18.3%
16,CC(C)(C)c1nc(CN2CCCC2Cn2cccn2)no1 (configuration not stated),0.222%
17,Cc1nc(CCC(=O)NC2CCC2)cc(C2CCCNC2)n1 (configuration not stated),1.09%
18,O=C(N1CCC(Oc2ccncc2)C1)C1(c2cccc(F)c2)CC1 (configuration not stated),-6.52%
19,CC(C)(C)c1nnc(CN2CCCC(Cn3cncn3)C2)o1 (configuration not stated),-6.31%
20,CC1CN(C)CCN1C(=O)c1ccc(-n2cnnc2)cc1 (configuration not stated),2.84%
21,CN(C)Cc1cn2c(n1)CN(CC1CCCC1)CC2,-149%
22,CCOC(=O)CSc1nnc([C@@H](N)C(C)CC)o1 (some centres not stated),2%
23,c1ccc2c(c1)CC(Cc1cc(N3CCCC3)cnn1)CO2 (configuration not stated),-6.03%

row,SMILES,cytotoxicity at 10 µM
1,Cc1c[nH]c(C2COCCN2C(=O)CCc2c(C)n[nH]c2C)n1 (configuration not stated),-0.615%
2,CCCOc1ccc(CNC2CCCc3c2cnn3CC)cc1OC (configuration not stated),-10.8%
3,Cc1ccc(C(=O)N2CCC(n3cc(CN)nn3)CC2)cc1F,-3.54%
4,COc1cc(CSc2nnc(C)n2CC(N)=O)ccc1SC,-7.91%
5,CC(C)N1CCOC(c2ccnc(N(C)C)n2)C1 (configuration not stated),-0.104%
6,OCCOc1ccc(NCc2cccc3[nH]ccc23)cn1,0.205%
7,CCCc1cc(=O)n(CC(=O)NC(C)C)c(-n2nc(C)cc2C)n1,2.74%
8,CS(=O)(=O)N1CCc2sc(C(=O)NCc3ccncc3)cc21,2.93%
9,CCOC(=O)C1(Cc2cccc(Cl)c2)CCCN(Cc2ncc[nH]2)C1 (configuration not stated),-5.22%
10,CC(C)N1CCC(CC(=O)N(C)C(C)c2cncs2)CC1 (configuration not stated),3.65%
11,CCOCC1CN(C(=O)N2CCCC2)Cc2cnn(C)c21 (configuration not stated),-0.96%
12,O=C1CCSCC(C(=O)N2CCN(C3CCCCC3)CC2)N1 (configuration not stated),-18.7%
13,CC(C)C(=O)Nc1ccc2c(c1)ncn2CC(=O)NCCN(C)C,-9.1%
14,Cc1cccc(NC2CCN(C(=O)Nc3cc(C)on3)CC2)n1,-13.7%
15,c1ccc(CCCn2cc(-c3nc(CN4CCOCC4)no3)nn2)cc1,2.14%
16,COc1ccccc1N1CCN(C(=O)CCc2nncn2C)C(C)C1 (configuration not stated),16%
17,CCC[C@H]1CN(CCCO)C[C@@H]1NC(=O)Cn1cc(C)cn1,1.39%
18,CNCc1cc(F)ccc1Oc1ccc(Cl)cc1,-8.74%
19,CC(C)(C)c1nc(CN2CCCC2c2nnc3ccccn23)no1 (configuration not stated),-1.99%
20,Cc1cc(S(=O)(=O)Nc2cccc(-n3cccc3)c2)sc1C(=O)O,-2.23%
